Assay results from ChEMBL document CHEMBL1149329, “Synthesis and biological activity of sulfonamide derivatives of epipodophyllotoxin” (J Med Chem, 2004).
Several values for one entry are separate records, joined by “and”; a condition that tells them apart may be missing. Equal entries are not always repeated.

Tests used:
L1210 [1] = assay: Percent of L1210 cells in the G2+M phase of the cell cycle at a compound concentration of 0.25 uM; format: functional, Mus musculus
Summary of the method: (§1)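 L1210 cells (2.5 × 10⁵ cells/mL) were incubated for 21 h with compound at the stated concentration. Flow cytometry was run on 10⁴ cells per sample, and the percentage of cells in G2+M was recorded.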

[2] = biological target: DNA topoisomerase II (Homo sapiens) (UniProt P11388+Q02880); assay: Inhibition of human DNA Topoisomerase II mediated DNA cleavage through the stabilization of transient DAN/topoisomerase II cleavage complex; format: protein assay
Summary of the method: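 Supercoiled pBS DNA (0.1 μg) preincubated 15 min at 30 °C with drug at 50 μM in 50 mM Tris-HCl pH 7.5, 1 mM ATP, 120 mM KCl, 10 mM MgCl2, 0.5 mM DTT, 0.1 mM EDTA, BSA. Two units human topo II added, 30 min at 30 °C. SDS/proteinase K digestion 30 min at 55 °C. 1% agarose gel with ethidium bromide; linear DNA percentage read, mean of three independent experiments.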

L1210 [3] = assay: Inhibitory concentration required to reduce 50 percent L1210 cell growth; format: functional, cell-based; conditions: Mus musculus
Summary of the method: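 L1210 cells were grown in RPMI 1640 with 10% fetal calf serum, 2 mM glutamine, antibiotics and 10 mM HEPES (pH 7.4). Cells were exposed to compound for 48 h. MTT was then added for 4 h at 37 °C, and formazan was dissolved in DMSO and read at 540 nm. IC50 is the concentration reducing OD by 50%, from linear regression on the linear part of the curve. Triplicate.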

L1210 [4] = assay: Percent of L1210 cells in the G2+M phase of the cell cycle at a compound concentration of 5 uM; Toxic at 10 uM; format: functional, Mus musculus; summary of the method: as §1
L1210 [5] = assay: Percent of L1210 cells in the G2+M phase of the cell cycle at a compound concentration of 2.5 uM; format: functional, Mus musculus; summary of the method: as §1
P388 [6] = assay: Antitumor activity against P388 leukemia at dose range of 1.56-25 mg/kg on day 1, activity expressed as maximum tolerated dose; format: functional, Mus musculus
P388 [7] = assay: Evaluated for long-term survivors scored at day 60; 0/6; format: functional, Mus musculus
A549 [8] = assay: Antitumor activity against A549 non small cell carcinoma at dose range of 1.56-6.25 mg/kg on day 14, 21, 28; activity expressed as maximum tolerated dose; format: functional, Homo sapiens
Summary of the method: (§2)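 A549 human lung tumour cells were implanted orthotopically, 10⁶ cells through the chest wall into the left pleural space of anaesthetised BALB/C nude mice. Once tumours were established, drug was given iv on days 14, 21 and 28 after tumour cell injection. The endpoint was life span, expressed as T/C (%) = median survival time of treated/control × 100. MTD was the dose causing no toxic death and/or no weight loss >20%.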

P388 [9] = assay: Median survival time of treated animals/median survival time of control animals; format: functional, Mus musculus
[10] = Median survival time of treated animals/median survival time of control animals; ranges from 126-159; format: functional; summary of the method: as §2
L1210 [11] = assay: Percent of L1210 cells in the G2+M phase of the cell cycle at a compound concentration of 0.1 uM; format: functional, Mus musculus; summary of the method: as §1
L1210 [12] = assay: Percent of L1210 cells in the G2+M phase of the cell cycle at a compound concentration of 25 uM; format: functional, Mus musculus; summary of the method: as §1
A549 [13] = assay: Antitumor activity against A549 non small cell carcinoma at dose range of 3.12-12.5 mg/kg on day 14, 21, 28; activity expressed as maximum tolerated dose; format: functional, Homo sapiens; summary of the method: as §2
L1210 [14] = assay: Percent of L1210 cells in the G2+M phase of the cell cycle at a compound concentration of 0.5 uM; format: functional, Mus musculus; summary of the method: as §1
P388 [15] = assay: Antitumor activity against P388 leukemia at dose range of 12.5-200 mg/kg on day 1, activity expressed as maximum tolerated dose; format: functional, Mus musculus
L1210 [16] = assay: Percent of L1210 cells in the G2+M phase of the cell cycle at a compound concentration of 1 uM; format: functional, Mus musculus; summary of the method: as §1

COc1cc([C@@H]2c3cc4c(cc3[C@@H](NS(=O)(=O)CCCCl)[C@H]3COC(=O)[C@H]23)OCO4)cc(OC)c1O
Effect (L1210 [1]): 66% | Activity [2]: 14 | IC50 (L1210 [3]): 45 nM

COc1cc([C@@H]2c3cc4c(cc3[C@@H](NS(=O)(=O)c3c(F)c(F)c(F)c(F)c3F)[C@H]3COC(=O)[C@H]23)OCO4)cc(OC)c1O
Effect (L1210 [4]): 52% | Activity [2]: 0 | IC50 (L1210 [3]): 1000 nM

CCCCN(CCCC)S(=O)(=O)N[C@@H]1c2cc3c(cc2[C@@H](c2cc(OC)c(O)c(OC)c2)[C@H]2C(=O)OC[C@@H]21)OCO3
Effect (L1210 [5]): 60% | Activity [2]: 0 | IC50 (L1210 [3]): 510 nM

COc1cc([C@@H]2c3cc4c(cc3[C@@H](NS(=O)(=O)c3ccc(S(C)(=O)=O)cc3)[C@H]3COC(=O)[C@H]23)OCO4)cc(OC)c1O
Effect (L1210 [5]): 75% | Activity [2]: 10 | IC50 (L1210 [3]): 550 nM

COc1cc([C@@H]2c3cc4c(cc3[C@@H](NS(=O)(=O)N3CCN(C)CC3)[C@H]3COC(=O)[C@H]23)OCO4)cc(OC)c1O
MTD (P388 [6]): 12.5 | Activity [2]: 45 | LTS (P388 [7]): 0 | MTD (A549 [8]): 6.25 | T/C (P388 [9]): 229% | IC50 (L1210 [3]): 48 nM | T/C [10]: 159% | Effect (L1210 [11]): 84%

CCCCCCCCCCCCCCCCS(=O)(=O)N[C@@H]1c2cc3c(cc2[C@@H](c2cc(OC)c(O)c(OC)c2)[C@H]2C(=O)OC[C@@H]21)OCO3
Activity [2]: 0 | Effect (L1210 [12]): 73% | IC50 (L1210 [3]): 5500 nM

CCN(CC)S(=O)(=O)N[C@@H]1c2cc3c(cc2[C@@H](c2cc(OC)c(O)c(OC)c2)[C@H]2C(=O)OC[C@@H]21)OCO3
Effect (L1210 [1]): 86% | MTD (P388 [6]): 25 | Activity [2]: 24 | LTS (P388 [7]): 0 | T/C (P388 [9]): 106% and 120% | IC50 (L1210 [3]): 83 nM | MTD (A549 [13]): 6.25

COc1cc([C@@H]2c3cc4c(cc3[C@@H](NS(=O)(=O)N3CCCCC3)[C@H]3COC(=O)[C@H]23)OCO4)cc(OC)c1O
Activity [2]: 34 | LTS (P388 [7]): 0 | T/C (P388 [9]): 121% | IC50 (L1210 [3]): 120 nM | Effect (L1210 [14]): 77% | MTD (P388 [15]): 200

CCCCCCCCS(=O)(=O)N[C@@H]1c2cc3c(cc2[C@@H](c2cc(OC)c(O)c(OC)c2)[C@H]2C(=O)OC[C@@H]21)OCO3
Activity [2]: 35 | IC50 (L1210 [3]): 250 nM | Effect (L1210 [16]): 76%

COc1cc([C@@H]2c3cc4c(cc3[C@@H](NS(=O)(=O)c3ccc(N=[N+]=[N-])cc3)[C@H]3COC(=O)[C@H]23)OCO4)cc(OC)c1O
Activity [2]: 9 | IC50 (L1210 [3]): 210 nM | Effect (L1210 [14]): 69%

COc1cc([C@@H]2c3cc4c(cc3[C@@H](N)[C@H]3COC(=O)[C@H]23)OCO4)cc(OC)c1O
Effect (L1210 [5]): 57% | Activity [2]: 0 | IC50 (L1210 [3]): 630 nM
